Active and inactive are the calls of the source. The calls are words filed in the database; no cut-off is given here.
Assays:
[1] = Cytotoxicity against mouse J774 cells assessed as reduction of cell viability after 24 hrs by resazurin dye-based fluorometric analysis
In short: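 J774 macrophages in RPMI 1640 with 10% heat-inactivated FBS, seeded at 5 × 10^4 cells/well and attached 24 h at 37 °C, 5% CO2. Medium swapped for drug dilutions for 24 h. Then 2.5 mM resazurin stock added for 3 h, fluorescence read at 535 nm excitation / 590 nm emission. Triplicate; CC50 from probit analysis.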

[2] = test system: Leishmania amazonensis; assay: Leishmanicidal activity against extracellular promastigote stage of Leishmania amazonensis MHOM/Br/79/Maria assessed as reduction of parasite load after 48 hrs by resazurin dye-based fluorometric analysis; type: functional, organism-based; conditions: Leishmania amazonensis, MHOM/Br/79/Maria, 48 h; read-out: IC50
In short: (§1)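 Log-phase promastigotes cultured in Schneider's medium with 20% heat-inactivated FBS at 26 °C, 2.5 × 10^5 per well. DMSO-dissolved compounds added as 2-fold serial dilutions, final DMSO ≤0.2% (v/v), 48 h at 26 °C. Growth read by 2.5 mM resazurin stock, fluorescence 535/590 nm. Triplicate; IC50 by probit analysis.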

[3] = test system: Leishmania guyanensis; assay: Leishmanicidal activity against extracellular promastigote stage of Leishmania guyanensis 141/93 assessed as reduction of parasite load after 48 hrs by resazurin dye-based fluorometric analysis; type: functional, organism-based; conditions: Leishmania guyanensis, 141/93, 48 h; read-out: IC50; in short: as §1
[4] = test system: Leishmania braziliensis; assay: Leishmanicidal activity against extracellular promastigote stage of Leishmania braziliensis 2903 assessed as reduction of parasite load after 48 hrs by resazurin dye-based fluorometric analysis; type: functional, organism-based; conditions: Leishmania braziliensis, 2903, 48 h; read-out: IC50; in short: as §1
[5] = test system: Leishmania infantum; assay: Leishmanicidal activity against extracellular promastigote stage of Leishmania infantum MCAN/ES/96/BCN150 assessed as reduction of parasite load after 48 hrs by resazurin dye-based fluorometric analysis; type: functional, organism-based; conditions: Leishmania infantum, MCAN/ES/96/BCN150, 48 h; read-out: IC50; in short: as §1
[6] = test system: Trypanosoma cruzi; assay: Trypanocidal activity against extracellular epimastigote stage of Trypanosoma cruzi CL-B5 assessed as reduction of parasite load after 72 hrs by CPRG-based colorimetric analysis
[7] = test system: Trypanosoma cruzi; assay: Trypanocidal activity against bloodstream trypomastigote stage of Trypanosoma cruzi Y infected in BALB/c mouse assessed as reduction of survival rate at 10 mg/kg/day, ip qd administered for 5 days measured daily until day 30 post-infection; type: functional, organism-based
In short: (§2)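 Female BALB/c mice (20–24 g) infected ip with 10^4 Y-strain bloodstream trypomastigotes; only parasitemic animals used. Compounds dissolved in DMSO, freshly diluted in propylene glycol, given ip at 10 mg/kg/day for 5 days from 5 dpi, with an untreated group. Parasitemia counted by Pizzi–Brener in 5 μL tail blood at 5, 8, 10 dpi; mortality checked daily to 30 dpi.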

[8] = test system: Trypanosoma cruzi; assay: Trypanocidal activity against bloodstream trypomastigote stage of Trypanosoma cruzi Y infected in BALB/c mouse assessed as reduction of parasitemia at 10 mg/kg/day, ip qd administered for 5 days measured on day 10 post-infection by microscopic analysis relative to control; type: functional; parameters: scale not given: the % may be the effect or the level left; conditions: route intraperitoneal; in short: as §2
[9] = test system: Trypanosoma cruzi; assay: Trypanocidal activity against bloodstream trypomastigote stage of Trypanosoma cruzi Y infected in BALB/c mouse assessed as reduction of parasitemia at 10 mg/kg/day, ip qd administered for 3 days measured on day 8 post-infection by microscopic analysis relative to control; type: functional; parameters: scale not given: the % may be the effect or the level left; conditions: route intraperitoneal; in short: as §2
[10] = test system: Leishmania amazonensis; assay: Leishmanicidal activity against intracellular amastigote stage of Leishmania amazonensis MHOM/Br/79/Maria infected in mouse J774 cells assessed as reduction of parasite load after 48 hrs by resazurin dye-based fluorometric analysis; type: functional, organism-based
In short: (§3)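 J774 macrophages (5 × 10^4/well) infected with stationary promastigotes at 1:10, 24 h at 33 °C then 24 h at 37 °C, 5% CO2, and washed free of promastigotes. Then 2-fold serial dilutions in triplicate for 48 h at 37 °C. Cells lysed with RPMI with 0.048% HEPES and 0.006% SDS, transformed in Schneider's 3 days at 26 °C, resazurin 3 h, fluorescence 535/590 nm.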

[11] = test system: Leishmania infantum; assay: Leishmanicidal activity against intracellular amastigote stage of Leishmania infantum MCAN/ES/96/BCN150 infected in mouse J774 cells assessed as reduction of parasite load after 48 hrs by resazurin dye-based fluorometric analysis; type: functional, organism-based; in short: as §3
[12] = Selectivity index, ratio of CC50 for mouse NCTC-929 cells to IC50 for extracellular epimastigote stage of Trypanosoma cruzi CL-B5; type: functional
[13] = Cytotoxicity against mouse NCTC-929 cells assessed as reduction of cell viability after 24 hrs by resazurin dye-based […]
In short: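 NCTC clone 929 fibroblasts in DMEM with 10% FBS and 2 mM L-glutamine, plated at 3 × 10^4 cells/well and grown overnight at 37 °C, 5% CO2. Compounds in fresh medium for 24 h, then 2 mM resazurin solution added for 3 h. Absorbance read at 570 and 595 nm; CC50 taken as 50% viability loss versus untreated cells, by probit analysis.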

[14] = test system: Trypanosoma cruzi; assay: Trypanocidal activity against intracellular amastigote stage of Trypanosoma cruzi CL-B5 infected in mouse NCTC-929 cells assessed as reduction of parasite load after 7 days by CPRG-based colorimetric analysis
[15] = test system: Leishmania infantum; assay: Leishmanicidal activity against promastigote stage of Leishmania infantum MCAN/ES/96/BCN150 infected in BALB/c mouse assessed as reduction of parasite burden in liver at 5 mg/kg, ip qd administered for 5 days measured after 7 days by limiting dilution assay relative to untreated control; type: functional
In short: (§4)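 BALB/c mice infected intracardially under pentobarbital anaesthesia with 10^7 stationary L. infantum BCN150 promastigotes. From day 21 post-infection, dosed ip once daily for 5 days in 0.1 mL propylene glycol, with an untreated control group. Killed 7 days later; spleen and liver burdens by limiting dilution and expressed as % reduction versus controls.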

[16] = test system: Leishmania infantum; assay: Leishmanicidal activity against promastigote stage of Leishmania infantum MCAN/ES/96/BCN150 infected in BALB/c mouse assessed as reduction of parasite burden in spleen at 5 mg/kg, ip qd administered for 5 days measured after 7 days by limiting dilution assay relative to untreated control; type: functional; parameters: scale not given: the % may be the effect or the level left; conditions: route intraperitoneal; in short: as §4
[17] = Selectivity index, ratio of CC50 for mouse J774 cells to IC50 for extracellular promastigote stage of Leishmania amazonensis MHOM/Br/79/Maria; type: functional
[18] = Selectivity index, ratio of CC50 for mouse J774 cells to IC50 for extracellular promastigote stage of Leishmania infantum MCAN/ES/96/BCN150; type: functional
[19] = Trypanosoma cruzi, CL-B5, 72 h, read-out: IC50
[20] = Leishmania amazonensis, MHOM/Br/79/Maria, J774, 48 h, read-out: IC50
[21] = Leishmania infantum, MCAN/ES/96/BCN150, J774, 48 h, read-out: IC50

Row | Compound | CC50 at 24 h [1] [µM] | IC50 [2] [µM] | IC50 [3] [µM] | IC50 [4] [µM] | IC50 [5] [µM] | IC50 [6] | other results
1 | O=[N+]([O-])c1ccc(S(=O)(=O)Nc2ccc3cn[nH]c3c2)cc1 | ≥ 300 | 60.3 | 48.1 | 21.7 | 43.3 | Not Active | 
2 | O=S(=O)(Nc1ccc2c[nH]nc2c1)c1ccc(Cl)cc1 | ≥ 300 | 59.1 | 46.1 | 35.6 | 43.5 |  | Activity [7]: inactive; Activity [8]: 14%; Activity [9]: -10%; IC50 ([10]; j774): Not Active; IC50 ([11]; j774): Not Active; Ratio CC50/IC50 [12]: >9.9; CC50 at 24 h [13]: 211 µM; IC50 [6, 19]: 25.9 µM; IC50 ([14]; Trypanosoma cruzi, CL-B5, NCTC-929, 168 h, read-out: IC50): 12.3 µM
3 | CC1CCCN(S(=O)(=O)c2ccccc2)C1 (centres undefined) | ≥ 300 | 40.9 | 54.3 | 115 | 112 | Not Active | 
4 | CCCCCCCCCCCCCCCCOP(=O)([O-])OCC[N+](C)(C)C [MILTEFOSINE] | 136 | 34.1 | 44.6 | 7.6 | 17.6 |  | IC50 [10, 20]: 20.9 µM; IC50 [11, 21]: 23.7 µM
5 | O=[N+]([O-])c1ccc(S(=O)(=O)Nc2ccc3[nH]ncc3c2)cc1 | 133 | 66.7 | 140 | 80.8 | 61.3 |  | 
6 | O=S(=O)(Nc1cccc2cnccc12)c1ccc(Cl)cc1 | 60.8 | 8.4 | 22.6 | 29.8 | 21 |  | 
7 | O=S(=O)(Nc1nccc2ccccc12)c1ccc(Cl)cc1 | ≥ 300 | 82.8 | 4.3 | 37 | 51.4 | Not Active | 
8 | Cc1cc2cc(NS(=O)(=O)c3ccc(F)cc3)ccc2[nH]1 | 40.4 | 12.5 | 117 | 42.7 | 34.5 |  | 
9 | O=[N+]([O-])c1ccc(S(=O)(=O)Nc2ncccn2)cc1 | ≥ 300 | 68.6 | 46.4 | 48.8 | 76.4 |  | IC50 [6, 19]: 156 µM
10 | O=S(=O)(Nc1ccc2ncsc2c1)c1ccccc1 | ≥ 300 | 82.6 | 23.7 | 30.6 | 18.4 | Not Active | Activity [15]: inactive; Activity [16]: 53.51%; IC50 [10, 20]: 77.5 µM; IC50 [11, 21]: 39.2 µM; Ratio CC50/IC50 [17]: >3.1; Ratio CC50/IC50 [18]: > 13.9; IC50 ([14]; nctc-929): Not Active
11 | O=[N+]([O-])c1ccc(S(=O)(=O)Nc2ccc3nccnc3c2)cc1 | ≥ 300 | 198 | 101 | 60.8 | 81.7 | Not Active | 
12 | Cc1cc2cc(NS(=O)(=O)c3ccc(Cl)cc3)ccc2[nH]1 | 195 | 18.2 | 10.4 | 23 | 12.4 |  | 
